Experimental data reported in ChEMBL document CHEMBL3414559, “Novel C-4 heteroaryl 13-cis-retinamide Mnk/AR degrading agents inhibit cell proliferation and migration and induce apoptosis in human breast and prostate cancer cells and suppress growth of MDA-MB-231 human breast and CWR22Rv1 human prostate tumor xenografts in mice” (J Med Chem, 2015).

Columns and labels:
MDA-MB-231 = assay: Growth inhibition of human MDA-MB-231 cells by MTT assay; type: functional
Summary of the method: (§1)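 Cells grown in RPMI 1640 with 10% FBS, plated at 2500 cells/well, treated across a dose range; growth read by MTT. GI50 taken from dose–response curves by nonlinear regression, at least three independent experiments.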

MDA-MB-468 = assay: Growth inhibition of human MDA-MB-468 cells by MTT assay; type: functional; summary of the method: as §1
[1] = Growth inhibition of human SKBR3 cells by MTT assay; type: functional; settings: SK-BR-3; summary of the method: as §1
MCF7 = assay: Growth inhibition of human MCF7 cells by MTT assay; type: functional; summary of the method: as §1
LNCaP = assay: Growth inhibition of human LNCAP cells by MTT assay; type: functional; summary of the method: as §1
[2] = Growth inhibition of human PC3 cells by MTT assay; type: functional; settings: PC-3; summary of the method: as §1
[3] = Growth inhibition of human CWR22Rv1 cells by MTT assay; type: functional, CWR22R; settings: 22Rv1; summary of the method: as §1

| Compound | GI50 (MDA-MB-231) [µM] | GI50 (MDA-MB-468) [µM] | GI50 [1] [µM] | GI50 (MCF7) [µM] | GI50 (LNCaP) [µM] | GI50 [2] [µM] | GI50 [3] [µM] |
| --- | --- | --- | --- | --- | --- | --- | --- |
| CC1=C(/C=C/C(C)=C/C=C/C(C)=C\C(=O)NCCc2ccc(O)cc2)C(C)(C)CC=C1c1cccnc1 | 26.9 | 50.1 | 42.2 | 8.75 |  |  |  |
| CC1=C(/C=C/C(C)=C/C=C/C(C)=C\C(=O)NCc2cccc(F)c2)C(C)(C)CCC1n1ccnc1 (stereo not given) | 1.65 | 3.09 | 4.24 | 1.81 |  |  |  |
| CC1=C(/C=C/C(C)=C/C=C/C(C)=C\C(=O)Nc2ccc(O)cc2)C(C)(C)CCC1n1ccnc1 (stereo not given) | 13.1 | 6.83 | 3.89 | 1.99 | 3.54 | 11.7 | 3.89 |
| CC1=C(/C=C/C(C)=C/C=C/C(C)=C\C(=O)NCc2ccc(O)cc2)C(C)(C)CC=C1c1cncnc1 | 11.5 | 19.1 | 11.5 | 4.96 |  |  |  |
| CC1=C(/C=C/C(C)=C/C=C/C(C)=C\C(=O)Nc2ccccc2O)C(C)(C)CCC1n1ccnc1 (stereo not given) | 4.67 | 3.03 | 3.89 | 1.09 | 3.23 | 15.5 | 2.23 |
| CC1=C(/C=C/C(C)=C/C=C/C(C)=C\C(=O)NCc2ccccc2)C(C)(C)CCC1n1ccnc1 (stereo not given) | 5.88 | 7.24 | 10.7 | 9.77 | > 100 | > 100 | > 100 |
| CC1=C(/C=C/C(C)=C/C=C/C(C)=C\C(=O)Nc2ccccc2)C(C)(C)CC=C1c1cncnc1 | 26.9 | 22.9 | 31 | 7.01 |  |  |  |
| CC(O)(CS(=O)(=O)c1ccc(F)cc1)C(=O)Nc1ccc(C#N)c(C(F)(F)F)c1 (stereo not given) [BICALUTAMIDE] |  |  |  |  | 2.61 | 9.15 | 3.81 |
